Test results published in ChEMBL document CHEMBL1131460, “2-substituted (2SR)-2-amino-2-((1SR,2SR)-2-carboxycycloprop-1-yl)glycines as potent and selective antagonists of group II metabotropic glutamate receptors. 2. Effects of aromatic substitution, pharmacological characterization, and bioavailability” (J Med Chem, 1998).

How the values were obtained:
Rattus norvegicus [1] = assay: Area under curve was evaluated in rat brain when administered intraperitoneally at a dose of 10 mg/kg for 4 or 6 hours; assay type: ADME, organism-based; set-up: dose 10 mg/kg, route intraperitoneal; conditions: in vivo, ip
Rattus norvegicus [2] = assay: Volume of distribution in rat plasma when administered intravenously at a dose of 10 mg/kg; conditions: in vivo, iv
Rattus norvegicus [3] = assay: Area under curve was evaluated in rat brain when administered intraperitoneally at a dose of 10 mg/kg for infinite hours; assay type: ADME, organism-based; set-up: time infinity, dose 10 mg/kg, route intraperitoneal; conditions: in vivo, ip
[4] = Plasma concentration after 0.5 hr at a dose of 10 mg/kg when administered intraperitoneally; conditions: ip
[5] = Maximum concentration achieved in rat plasma when administered intraperitoneally at a dose of 10 mg/kg; assay type: ADME, organism-based; set-up: dose 10 mg/kg, route intraperitoneal; conditions: ip
In short: (§1)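 Male Fischer 344 rats dosed iv or ip at 10 mg/kg, or orally at 10 or 100 mg/kg; five rats per route and dose. Blood and brain taken from one rat per time point (0.25, 0.5, 1, 2, 4 h after iv/ip; 0.5, 1, 2, 4, 6 h after po). Plasma and brain homogenates derivatized, extracted, assayed by negative-ion chemical ionization GCMS (LOQ 100 pg/mL plasma, 1 ng/g brain).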

in vivo = conditions: plasma, ip, 10 mg/kg
[6] = Time of maximum concentration achieved in rat brain when administered intravenously at a dose of 10 mg/kg; assay type: ADME, organism-based; set-up: dose 10 mg/kg, route intravenous; conditions: iv; in short: as §1
Rattus norvegicus [7] = assay: Area under curve was evaluated in rat brain when administered perorally at a dose of 100 mg/kg for 4 or 6 hours; assay type: ADME, organism-based; set-up: dose 100 mg/kg, route oral; conditions: in vivo, po
[8] = Maximum concentration achieved in rat brain when administered intravenously at a dose of 10 mg/kg; assay type: ADME, organism-based; set-up: dose 10 mg/kg, route intravenous; conditions: iv; in short: as §1
[9] = Brain concentration after 4 hr at a dose of 100 mg/kg when administered perorally; conditions: po
[10] = Plasma concentration after 6 hr at a dose of 10 mg/kg when administered perorally; conditions: po
[11] = Brain concentration after 1 hr at a dose of 100 mg/kg when administered perorally; conditions: po
[12] = Brain concentration after 4 hr at a dose of 10 mg/kg when administered intravenously; conditions: iv
[13] = Plasma concentration after 0.5 hr at a dose of 10 mg/kg when administered intravenously; conditions: iv
Rattus norvegicus [14] = assay: Area under curve was evaluated in rat brain when administered intravenously at a dose of 10 mg/kg for infinite hours; assay type: ADME, organism-based; set-up: time infinity, dose 10 mg/kg, route intravenous; conditions: in vivo, iv
[15] = Plasma concentration after 4 hr at a dose of 10 mg/kg when administered intravenously; conditions: iv
[16] = Brain concentration after 2 hr at a dose of 10 mg/kg when administered perorally; conditions: po
[17] = Plasma concentration after 1 hr at a dose of 10 mg/kg when administered intraperitoneally; conditions: ip
Rattus norvegicus [18] = assay: Area under curve was evaluated in rat plasma when administered intraperitoneally at a dose of 10 mg/kg for infinite hours; assay type: ADME, organism-based; set-up: time infinity, dose 10 mg/kg, route intraperitoneal; conditions: in vivo, ip
In short: (§2)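 Male Fischer 344 rats were dosed at 10 mg/kg iv, 10 mg/kg ip, or 10 or 100 mg/kg po, with five rats per route and dose. One rat was sampled for blood and brain at each time: 0.25, 0.5, 1, 2 and 4 h after iv/ip, and 0.5, 1, 2, 4 and 6 h after po. Plasma and brain homogenates were derivatized, extracted and quantified by negative-ion chemical ionization GCMS (LOQ 100 pg/mL plasma, 1 ng/g brain).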

[19] = Half-life in rat plasma when administered intravenously at a dose of 10 mg/kg; assay type: ADME, organism-based; set-up: dose 10 mg/kg, route intravenous; conditions: iv; in short: as §2
[20] = Maximum concentration achieved in rat plasma when administered perorally at a dose of 100 mg/kg; assay type: ADME, organism-based; set-up: dose 100 mg/kg, route oral; conditions: po; in short: as §1
[21] = Plasma concentration after 2 hr at a dose of 100 mg/kg when administered perorally; conditions: po
[22] = Half-life in rat brain when administered intravenously at a dose of 10 mg/kg; assay type: ADME, organism-based; set-up: dose 10 mg/kg, route intravenous; conditions: iv
[23] = Plasma concentration after 6 hr at a dose of 100 mg/kg when administered perorally; conditions: po
[24] = Brain concentration after 0.5 h at a dose of 10 mg/kg when administered intraperitoneally; conditions: ip
Rattus norvegicus [25] = assay: Area under curve was evaluated in rat plasma when administered perorally at a dose of 10 mg/kg for 4 or 6 hours; assay type: ADME, organism-based; set-up: dose 10 mg/kg, route oral; conditions: in vivo, po; in short: as §2
[26] = Brain concentration after 6 hr at a dose of 10 mg/kg when administered perorally; conditions: po
[27] = Plasma concentration after 4 hr at a dose of 100 mg/kg when administered perorally; conditions: po
[28] = Time of maximum concentration achieved in rat plasma when administered perorally at a dose of 10 mg/kg; assay type: ADME, organism-based; set-up: dose 10 mg/kg, route oral; conditions: po; in short: as §1
[29] = Plasma concentration after 1 hr at a dose of 10 mg/kg when administered intravenously; conditions: iv
Rattus norvegicus [30] = assay: Bioavailability was evaluated in rat plasma when administered intraperitoneally at a dose of 10 mg/kg; assay type: ADME, organism-based; conditions: in vivo, ip
[31] = Brain concentration after 0.5 h at a dose of 100 mg/kg when administered perorally; conditions: po
[32] = Plasma concentration after 2 hr at a dose of 10 mg/kg when administered perorally; conditions: po
[33] = Brain concentration after 2 hr at a dose of 10 mg/kg when administered intravenously; conditions: iv
[34] = Brain concentration after 4 hr at a dose of 10 mg/kg when administered perorally; conditions: po
Rattus norvegicus [35] = assay: Area under curve was evaluated in rat plasma when administered perorally at a dose of 100 mg/kg for infinite hours; assay type: ADME, organism-based; set-up: time infinity, dose 100 mg/kg, route oral; conditions: in vivo, po; in short: as §2

N[C@](CC1c2ccccc2Oc2ccccc21)(C(=O)O)[C@H]1C[C@@H]1C(=O)O
AUC (Rattus norvegicus [1]): 774 ng·h/mL
Vd (Rattus norvegicus [2]): 0.83 L/kg
AUC (Rattus norvegicus [3]): 1790 ng·h/mL
concentration at 0.5 h [4]: 10700 ng/mL
Cmax [5]: 14300 ng/mL
concentration at 0.25 h (in vivo): 14300 ng/mL
Tmax [6]: 30 min
AUC (Rattus norvegicus [7]): 120 ng·h/mL
Cmax [8]: 243 ng/g
concentration at 4 h [9]: 20.1 ng/g
concentration at 6 h [10]: 17.5 ng/mL
concentration at 1 h [11]: 16.4 ng/g
concentration at 4 h [12]: 145 ng/g
concentration at 0.5 h [13]: 5970 ng/mL
AUC (Rattus norvegicus [14]): 1840 ng·h/mL
concentration at 4 h [15]: 35.9 ng/mL
concentration at 2 h [16]: 3 ng/g
concentration at 1 h [17]: 4570 ng/mL
AUC (Rattus norvegicus [18]): 12800 ng·h/mL
half-life [19]: 28.8 min
Cmax [20]: 475 ng/mL
concentration at 2 h [21]: 420 ng/mL
half-life [22]: 326 min
concentration at 6 h [23]: 102 ng/mL
concentration at 0.5 h [24]: 246 ng/g
AUC (Rattus norvegicus [25]): 217 ng·h/mL
concentration at 6 h [26]: 4.8 ng/g
concentration at 4 h [27]: 95.5 ng/mL
Tmax [28]: 30 min
concentration at 1 h [29]: 2440 ng/mL
Bioavailabiility (Rattus norvegicus [30]): 152%
concentration at 0.5 h [31]: 5.1 ng/g
concentration at 2 h [32]: 50 ng/mL
concentration at 2 h [33]: 177 ng/g
concentration at 4 h [34]: 7.4 ng/g
AUC (Rattus norvegicus [35]): 1660 ng·h/mL
